Results published in ChEMBL document CHEMBL3392955, “Thiol-derivatized minihepcidins retain biological activity” (Bioorg Med Chem Lett, 2015).
Activity calls are given as the source filed them. No cut-off for these calls is given here.

How the values were obtained:
Ferroportin = molecular target: T1, Ferroportin (Homo sapiens, UniProt Q9NP59); assay: Induction of human ferroportin degradation expressed in HEK293 cells after 24 hrs by flow cytometry; type: cell-based
T1 sequence (Q9NP59 whole entry): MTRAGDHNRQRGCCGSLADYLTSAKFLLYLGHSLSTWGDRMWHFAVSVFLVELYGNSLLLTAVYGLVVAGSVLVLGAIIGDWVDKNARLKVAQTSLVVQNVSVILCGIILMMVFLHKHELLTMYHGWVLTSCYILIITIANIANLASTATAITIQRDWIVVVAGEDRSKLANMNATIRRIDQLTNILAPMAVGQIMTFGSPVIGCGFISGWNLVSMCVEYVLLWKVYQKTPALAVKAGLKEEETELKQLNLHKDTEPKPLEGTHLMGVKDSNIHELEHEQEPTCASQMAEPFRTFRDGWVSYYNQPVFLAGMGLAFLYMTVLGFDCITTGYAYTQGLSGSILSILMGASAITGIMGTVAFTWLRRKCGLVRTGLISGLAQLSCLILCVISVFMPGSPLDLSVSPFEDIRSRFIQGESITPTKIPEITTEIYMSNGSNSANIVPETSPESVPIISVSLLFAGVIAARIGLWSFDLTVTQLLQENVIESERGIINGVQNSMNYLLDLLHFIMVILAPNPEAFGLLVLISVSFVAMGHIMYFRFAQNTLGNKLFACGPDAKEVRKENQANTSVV
Outline: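 HEK293:TREX-Fpn-GFP cells (human ferroportin-GFP under a doxycycline-inducible promoter) plated on poly-D-lysine with 20 μM FAC. Fpn induced with 500 ng/mL doxycycline for 24 h, then washed off. Peptide exposure 24 h. Green fluorescence read by flow cytometry, gated against uninduced cells; induced untreated cells are the positive control.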

Mus musculus [1] = assay: Induction of human ferroportin degradationin C57BL/6 mouse assessed as decrease in serum iron at 50 to 100 nmol, ip measured after 6 to 24 hrs by colorimetric assay; type: functional, organism-based
Outline: (§1)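 Mice dosed intraperitoneally with 50 or 100 nmoles peptide in 100 μL PBS; controls received 100 μL PBS. Killed at 6, 24 or 48 h. Serum from cardiac-puncture blood. Iron measured by microplate colorimetric assay on 50 μL serum. Result is % decrease versus mean serum iron of PBS-injected mice.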

Mus musculus [2] = assay: Induction of human ferroportin degradationin C57BL/6 mouse assessed as decrease in serum iron at 50 to 100 nmol, ip measured after 48 hrs by colorimetric assay; type: functional, organism-based; outline: as §1
[3] = Stability of the compound in DMSO at room temperature after 30 days by LC/MS/MS analysis; type: physicochemical; details: read-out: Stability
Outline: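 Compound kept as a 10 mM DMSO solution at room temperature for 30 days. Remaining intact compound (decomposition or sulfide oxidation) measured by LC/MS/MS.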

| SMILES | EC50 (Ferroportin) [nM] | further results |
| --- | --- | --- |
| CCCCCCCCCCCCCCCCNC(=O)CN(CC(N)=O)C(=O)CCCCCNC(=O)[C@H](Cc1ccccc1)NC(=O)[C@H](CCCNC(=N)N)NC(=O)[C@H](CS/C(=C\S(=O)(=O)C(C)(C)C)S(=O)(=O)C(C)(C)C)NC(=O)[C@H](CCCNC(=N)N)NC(=O)C[C@@H]1CCCN1C(=O)[C@@H](NC(=O)[C@H](Cc1cnc[nH]1)NC(=O)[C@@H](NC(=O)CNC(=O)CO)[C@@H](C)O)C(c1ccccc1)c1ccccc1 | 10 |  |
| CCCCCCCCCCCCCCCCNC(=O)CN(CC(N)=O)C(=O)CCCCCNC(=O)[C@H](Cc1ccccc1)NC(=O)[C@H](CCCNC(=N)N)NC(=O)[C@H](CS/C(=C\C(=O)OC)C(=O)OC)NC(=O)[C@H](CCCNC(=N)N)NC(=O)C[C@@H]1CCCN1C(=O)[C@@H](NC(=O)[C@H](Cc1cnc[nH]1)NC(=O)[C@@H](NC(=O)CNC(=O)CO)[C@@H](C)O)C(c1ccccc1)c1ccccc1 | 12.6 |  |
| CCCCCCCCCCCCCCCCNC(=O)CN(CC(N)=O)C(=O)CCCCCNC(=O)[C@H](Cc1ccccc1)NC(=O)[C@H](CCCNC(=N)N)NC(=O)[C@H](CS/C(=C\S(N)(=O)=O)c1ccccc1)NC(=O)[C@H](CCCNC(=N)N)NC(=O)C[C@@H]1CCCN1C(=O)[C@@H](NC(=O)[C@H](Cc1cnc[nH]1)NC(=O)[C@@H](NC(=O)CNC(=O)CO)[C@@H](C)O)C(c1ccccc1)c1ccccc1 | 34 |  |
| CCCCCCCCCCCCCCCCNC(=O)CN(CC(N)=O)C(=O)CCCCCNC(=O)[C@H](Cc1ccccc1)NC(=O)[C@H](CCCNC(=N)N)NC(=O)[C@H](CS/C(=C\P(=O)(OCC)OCC)P(=O)(OCC)OCC)NC(=O)[C@H](CCCNC(=N)N)NC(=O)C[C@@H]1CCCN1C(=O)[C@@H](NC(=O)[C@H](Cc1cnc[nH]1)NC(=O)[C@@H](NC(=O)CNC(=O)CO)[C@@H](C)O)C(c1ccccc1)c1ccccc1 | 1.1 | Activity (Mus musculus [1]): Active; Activity (Mus musculus [2]): inactive; remaining at 720 h [3]: 99.5% |
| CCCCCCCCCCCCCCCCNC(=O)CN(CC(N)=O)C(=O)CCCCCNC(=O)[C@H](Cc1ccccc1)NC(=O)[C@H](CCCNC(=N)N)NC(=O)[C@H](CS/C=C\C(=O)O)NC(=O)[C@H](CCCNC(=N)N)NC(=O)C[C@@H]1CCCN1C(=O)[C@@H](NC(=O)[C@H](Cc1cnc[nH]1)NC(=O)[C@@H](NC(=O)CNC(=O)CO)[C@@H](C)O)C(c1ccccc1)c1ccccc1 | 218 |  |
| CCCCCCCCCCCCCCCCNC(=O)CN(CC(N)=O)C(=O)CCCCCNC(=O)[C@H](Cc1ccccc1)NC(=O)[C@H](CCCNC(=N)N)NC(=O)[C@H](CS/C(=C\C(=O)OCC)C(=O)OCC)NC(=O)[C@H](CCCNC(=N)N)NC(=O)C[C@@H]1CCCN1C(=O)[C@@H](NC(=O)[C@H](Cc1cnc[nH]1)NC(=O)[C@@H](NC(=O)CNC(=O)CO)[C@@H](C)O)C(c1ccccc1)c1ccccc1 | 10.4 |  |
| CCCCCCCCCCCCCCCCNC(=O)CN(CC(N)=O)C(=O)CCCCCNC(=O)[C@H](Cc1ccccc1)NC(=O)[C@H](CCCNC(=N)N)NC(=O)[C@H](CS/C(=C\C(N)=O)C(N)=O)NC(=O)[C@H](CCCNC(=N)N)NC(=O)C[C@@H]1CCCN1C(=O)[C@@H](NC(=O)[C@H](Cc1cnc[nH]1)NC(=O)[C@@H](NC(=O)CNC(=O)CO)[C@@H](C)O)C(c1ccccc1)c1ccccc1 | 8.4 |  |
| CCCCCCCCCCCCCCCCNC(=O)CN(CC(N)=O)C(=O)CCCCCNC(=O)[C@H](Cc1ccccc1)NC(=O)[C@H](CCCNC(=N)N)NC(=O)[C@H](CS/C(=C\C(=O)OC(C)(C)C)C(=O)OC(C)(C)C)NC(=O)[C@H](CCCNC(=N)N)NC(=O)C[C@@H]1CCCN1C(=O)[C@@H](NC(=O)[C@H](Cc1cnc[nH]1)NC(=O)[C@@H](NC(=O)CNC(=O)CO)[C@@H](C)O)C(c1ccccc1)c1ccccc1 | 6.3 |  |
